# Bioassay records (PubChem)
# DAGLB inh: DAGLB lipase inhibitors, primary screen, biochemical, fluorescence, HTS; HEK293T DAGLB membrane lysate, EnzChek fluorogenic substrate; inhibition, % at 5.17 µM; AID 504411, 2011; 340,000 tested, 0.059% active; Diacylglycerol lipase-beta (Homo sapiens), Q8NCG7; in the data active = inhibition above about 34%;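 also: 0% = enzyme with vehicle and 100% = wells lacking enzyme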
# TAAR1 ag: human TAAR1 agonists, primary screen, Fluo-8 calcium fluorescence, CHO RD-HGA16 cells; Trace amine-associated receptor 1 (Homo sapiens), Q96RJ0; vehicle wells 0%, saturating PEA agonist 100%; activation, % at 3 µM; 360,000 tested, 0.99% active;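 active = activation above the mean activation of all test compounds in the run plus 3 SD, cut at about 38% in these data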
# Target sequence (Q96RJ0 whole entry, looked up): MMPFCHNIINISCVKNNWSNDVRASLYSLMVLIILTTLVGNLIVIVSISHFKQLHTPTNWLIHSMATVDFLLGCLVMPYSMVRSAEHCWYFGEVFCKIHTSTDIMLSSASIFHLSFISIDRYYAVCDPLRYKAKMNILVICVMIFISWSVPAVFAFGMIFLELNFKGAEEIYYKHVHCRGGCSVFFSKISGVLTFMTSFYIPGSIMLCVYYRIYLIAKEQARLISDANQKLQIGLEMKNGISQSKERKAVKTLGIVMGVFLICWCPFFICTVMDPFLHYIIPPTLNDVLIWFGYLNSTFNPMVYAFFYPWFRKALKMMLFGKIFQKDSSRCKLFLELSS
#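 Test system: RD-HGA16 (CHO) cells co-expressing Gα16 and hTAAR1 / Benchmarks: DMSO vehicle as 0%, PEA at EC100 as 100% / Repeats: no replicates (n 1) / Measure: % activation from peak over basal fluorescence ratio, DMSO-to-PEA scaled / Timing: 17-24 h plating, Fluo-8 75 min 37 °C, 30 min RT / Technique: kinetic Fluo-8 calcium fluorescence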
# TAAR1 antagonist: human TAAR1 antagonists, primary screen, Fluo-8 calcium fluorescence, CHO RD-HGA16 cells; 360,000 tested, 1.5% active; inhibition, % at 3 µM; Trace amine-associated receptor 1 (Homo sapiens), Q96RJ0; antagonist;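 active = inhibition above a per-plate cutoff, the mean inhibition of test compounds on that plate plus 3 SD, cut at about 49% in these data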;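 also: 0% = DMSO plus EC80 beta-PEA response and 100% = DMSO alone without agonist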
#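 Test system: CHO RD-HGA16 cells bearing hTAAR1 | Reagent: β-PEA, EC80 | Compound dosing: 3 µM, single point | Schedule: Dye loading 75 min at 37 °C, then 30 min room temperature | Signal: Calcium fluorescence with Fluo-8 | Evaluation: Percent inhibition of PEA-evoked calcium signal, max/basal emission ratio | Control set: DMSO-only wells and EC80 β-PEA-stimulated wells | Repeats: Singlicate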
# GPR7 antagonist: GPR7 receptor antagonists, primary screen, cell-based, fluorescence, single concentration; Neuropeptides B/W receptor type 1 (Homo sapiens), P48145; GPR7-expressing cells, fluorescence antagonist assay; inhibition, % at 4.4 µM; 290,000 tested, 1.1% active; AID 1861, 2009; in the data active = inhibition above about 16%, passing the limit was not always enough;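 also: cells stimulated with the agonist NPW; 0% = agonist with vehicle and 100% = vehicle without agonist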
# Target sequence (P48145 whole entry, looked up): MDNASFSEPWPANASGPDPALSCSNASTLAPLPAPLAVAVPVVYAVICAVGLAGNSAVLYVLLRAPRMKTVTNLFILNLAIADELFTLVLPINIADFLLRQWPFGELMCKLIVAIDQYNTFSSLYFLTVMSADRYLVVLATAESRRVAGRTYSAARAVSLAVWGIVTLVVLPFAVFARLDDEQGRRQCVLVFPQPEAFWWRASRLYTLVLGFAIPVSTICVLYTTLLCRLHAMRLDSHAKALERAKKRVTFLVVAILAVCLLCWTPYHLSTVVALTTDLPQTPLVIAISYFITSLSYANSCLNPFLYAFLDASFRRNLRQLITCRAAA
# MPTP inh: mitochondrial permeability transition pore inhibitors, primary screen, biochemical, isolated mouse mitochondria, absorbance; 360,000 tested, 1.4% active; inhibition, % at 10 µM; Ca2+ swelling absorbance, 30 min;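 active = inhibition of 50% or more, scaled per plate between neutral and stimulator controls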;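 also: 0% = DMSO wells given calcium and 100% = 1 mM EGTA wells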
# MPTP counter: fluorescence retest of MPTP screen hits in isolated mitochondria, single concentration. 5,000 tested, 78% active. shares compounds with MPTP inh. inhibition, % at 10 µM. membrane potential, Rhodamine 123 fluorescence; in the data active = inhibition above about 22%;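 also: 0% = DMSO vehicle and 100% = positive control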
# MPTP swell DR: mitochondrial permeability transition pore inhibitors, dose response, biochemical, absorbance, uHTS hits; 780 tested, 58% active; shares compounds with MPTP inh; isolated mitochondria swelling; AID 651561, 2012; IC50, µM; in the data active = IC50 below about 20 µM
# MPTP cs DR: fluorescent counter-screen in isolated mitochondria, dose response, counter-screen for MPTP inhibitor project, biochemical, fluorescence, uHTS hits | shares compounds with MPTP inh | isolated mitochondria counterscreen, fluorescence read-out | IC50, µM | 780 tested, 49% active | AID 651564, 2012; in the data active = IC50 below about 80 µM
# * marks the source's active call; other numbers are inactive results; nt = no result given; + = active, no number. Most compounds without a hit are left out; they make up all but 4% or so of the library.
SMILES,DAGLB inh,TAAR1 ag,TAAR1 antagonist,GPR7 antagonist,MPTP inh,MPTP counter,others
COC(=O)Cn1c(CN(C)Cc2ccccc2)nc2c1c(=O)n(C)c(=O)n2C,-1,5,1,-7,5,nt,
CCC(C)NCCCOc1ccc(Cl)cc1C(C)(C)C (stereo unspecified),4,4,-18,-2,0,nt,
Cc1c(Cl)cccc1NC(=S)NCCc1ccc(C(F)(F)F)cc1,-12,5,-3,-12,98*,96*,
CC(=O)c1cccc(NC(=S)NCCc2ccc(F)cc2)c1,0,33,14,5,9,nt,
COc1cccc(C2NC(=S)N(Cc3ccccc3)C(C)=C2C(C)=O)c1 (stereo unspecified),nt,-1,3,nt,nt,nt,
S=C(NCc1ccc(Cl)cc1)Nc1ccccc1,0,8,25,7,65*,93*,
Cc1cc(/C=C2\C(=N)N3N=C(S(C)(=O)=O)SC3=NC2=O)c(C)n1Cc1ccccc1,5,2,-6,8,29,nt,
Cc1cc(NC(=S)Nc2ccccc2)ccc1Br,0,11,-3,-1,71*,79*,
CCN(CC)c1ccc(S(=O)(=O)N2CCOCC2)cc1NC(=O)COC(=O)/C=C/c1ccc(O)c(OC)c1,-4,9,45,nt,0,nt,
Cc1nn(C(C)(C)C)c(C)c1/C=N/OC(=O)Nc1ccc(Cl)cc1,-8,12,-7,-6,79*,89*,
Nc1c2c(nc3sc4c(c13)CCCC4)CCCCCC2,1,1,-11,1,86*,103*,
Cc1cc(C)nc(/N=c2/ssnc2Cl)c1,-3,4,15,-9,-1,nt,
Cc1cccc(NC2=C/C(=N/S(=O)(=O)c3cccs3)c3ccccc3C2=O)c1,9,1,9,-3,7,nt,
COc1cccc(C(C)NC(=O)Nc2cccc(C(F)(F)F)c2)c1 (stereo unspecified),-3,2,24,-5,96*,102*,
COc1ccc(OCCOc2ccc(S(=O)(=O)N3CCCC3)cc2[N+](=O)[O-])cc1,0,-2,-5,nt,-1,nt,
CC1=NN(c2ccccc2)C(=O)/C1=C\c1ccc(Oc2ccc([N+](=O)[O-])cc2[N+](=O)[O-])cc1,-5,23,-3,15,80*,70*,
Oc1ccccc1C=NNC(=S)NN=Cc1ccccc1O,11,16,38,nt,90*,67*,
S=C(Nc1ccc(Oc2ccc(NC(=S)NC3CCCCC3)cc2)cc1)NC1CCCCC1,0,0,-12,-10,70*,52*,
C=CCNCCCCOc1ccc(Br)cc1C,-1,15,6,10,71*,-4,MPTP swell DR=8.3*;MPTP cs DR=>80
CC(C)c1ccc(NC(=S)NC2CCCCCC2)cc1,-9,7,4,-5,74*,87*,
Cc1ccc(OCCCCn2cnc3ccccc32)c(C)c1,-1,14,16,5,93*,93*,
COc1ccc(NCC(=O)n2c(C)c(C)c3ccccc32)cc1,1,3,-8,4,-1,nt,
CN(C)CCNc1ncnc2c1ncn2[C@H]1CN(Cc2ccc(Cl)cc2)C[C@@H](CO)O1,nt,1,3,nt,0,nt,
CCOC(=O)N1CCN(c2ncnc3c2[nH]c2ccc(OC)cc23)CC1,-2,6,5,2,0,nt,
O=C(NCc1ccc(F)cc1)Nc1cccc([N+](=O)[O-])c1,-1,8,18,-8,62*,94*,
SMILES,DAGLB inh,TAAR1 ag,TAAR1 antagonist,GPR7 antagonist,MPTP inh,MPTP counter,others
C[C@H]1[C@@H](c2ccccc2)Oc2ccc(Cl)cc2S(=O)(=O)N1Cc1cccc(Cl)c1,nt,2,-21,nt,nt,nt,
CCOC(=O)C1=CCN(S(=O)(=O)c2ccccc2Cl)C1c1cccc(F)c1 (stereo unspecified),nt,-1,32,nt,-2,nt,
CCCCc1cc(=O)oc2cc(OCc3cc(OC)c(OC)c(OC)c3)c(Cl)cc12,-2,5,0,-12,88*,-4,MPTP swell DR=3*;MPTP cs DR=5*
COc1ccc(CNC(=O)c2cc3c(C)nc4ccccc4c3o2)c(OC)c1,nt,nt,nt,0,73*,96*,
CCOC(=O)c1c(C)oc(NC(=O)COc2ccc(Cl)cc2C)c1C#N,-5,3,20,-5,70*,51*,
O=C(Nc1nnc(-c2ccccc2)o1)c1nc2ccccc2s1,8,154*,42,nt,63*,3,MPTP swell DR=8.4*;MPTP cs DR=78*
Cc1cc(C(=O)CSc2nc3ccccc3[nH]2)c(C)n1CC1CCCO1 (stereo unspecified),0,32,72*,27*,71*,85*,
CC(C)c1cccc(C(C)C)c1NC(=S)Nc1cccc(Cl)c1,-2,2,3,-15,88*,90*,
Cc1ccc(-n2nc3c(=O)n(CC(=O)NC(C)CCc4ccccc4)nc(C)c3c2C)cc1 (stereo unspecified),-1,nt,nt,-1,6,nt,
O=C(NC1CCCCC1)c1cc2ccccc2cc1O,-1,-3,-5,-15,115*,49*,
CC(=O)NCCNc1nc2cc(-c3ccccc3CO)sc2c(=O)n1C,nt,0,-10,nt,0,nt,
CN(C)Cc1c(C(C)(C)O)[nH]c2cc(C(F)(F)F)ccc12,nt,0,-21,nt,nt,nt,
Clc1ccccc1OCCn1cnc2ccccc21,0,2,3,18,-1,nt,
Cc1onc(-c2c(F)cccc2Cl)c1C(=O)Nc1cc(S(=O)(=O)N2CCCCC2)ccc1O,1,13,20,nt,84*,84*,
COc1ccc(/C=N/Nc2nc(-c3cccc(S(=O)(=O)N4CCCC4)c3)cs2)cc1OC,3,1,-1,-7,-1,nt,
CC1(C)SC(=S)N(/N=C/c2ccccc2)C1N(O)C(=O)Nc1ccc([N+](=O)[O-])cc1 (stereo unspecified),-1,44*,-6,-8,101*,98*,
Nc1[nH]c(C(=O)c2ccccc2)c(-c2cccc(C(F)(F)F)c2)c1C(=O)NCCc1c[nH]c2ccccc12,nt,8,-13,nt,nt,nt,
